The values below come from ChEMBL document CHEMBL3351398, “Discovery of a Potent and Selective DGAT1 Inhibitor with a Piperidinyl-oxy-cyclohexanecarboxylic Acid Moiety” (ACS Med Chem Lett, 2014).

A short description of the data set: Drug level in small intestine of C57BL/6 mouse at 10 mg/kg, po after 3 hrs. The class given is ADME, organism-based. Details: dose 10 mg/kg, route oral. The following applies: read-out: Drug uptake. In short, it runs like this:
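Tissue distribution in C57BL/6 mice. A single oral dose of 10 mg/kg was given as a solution in EtOH/PEG400/water (10:50:40). Parent and its cis isomer were both measured, in μM, in plasma, liver, small intestine, adipose fat and skin at 3 h and 24 h.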

`O=C(O)[C@H]1CC[C@H](OC2CCN(c3ccc(-c4nc5cc(C(F)(F)F)ccc5[nH]4)cn3)CC2)CC1`: the concentration at 3 h turned out to be 36.6 µM.
